From PubChem
Compounds with a hit are over-represented: about 2.3% of the library has one in this group of screens.
NR2E3 ag-1: NR2E3 (human) agonism | inhibition of corepressor binding, % at 4.78 µM | AID 2300 | GST-NR2E3/biotin-RetCOR TR-FRET, 1536-well | Q9Y5X4 | hit rate 0.12% among 320,000;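 active = percent inhibition above the cutoff of mean plus 3 SD of all tested compounds, set per screening campaign, cut at about 20% in these data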;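 note: 0% = DMSO wells and 100% = biotin wells as full block of FRET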
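System: GST-tagged NR2E3 plus biotinylated RetCOR corepressor; Buffer or medium: pH 7.5 Tris-based buffer; Probe or stimulus: RetCOR corepressor, biotinylated, 7 nM; Doses: compound at 4.8 µM, single dose; Schedule: 5 h incubation at 4 °C; Technique: time-resolved FRET; Evaluation: percent inhibition of TR-FRET ratio; Replication: one well per compound, singlicate testing.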
CHT block: human CHT choline transport inhibition; CHT-expressing cells, membrane potential dye, choline response; hits give low values; B-score at 10 µM; hit rate 0.86% among 310,000; AID 488975;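 active = B-score over 3 SD under the library average, and starting fluorescence ratio not unusually high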;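 note: choline stimulus applied at its EC90 after an EC20 pre-addition; B-score computed on integrated fluorescence ratio after choline addition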
Target sequence (Q9GZV3 whole entry, looked up): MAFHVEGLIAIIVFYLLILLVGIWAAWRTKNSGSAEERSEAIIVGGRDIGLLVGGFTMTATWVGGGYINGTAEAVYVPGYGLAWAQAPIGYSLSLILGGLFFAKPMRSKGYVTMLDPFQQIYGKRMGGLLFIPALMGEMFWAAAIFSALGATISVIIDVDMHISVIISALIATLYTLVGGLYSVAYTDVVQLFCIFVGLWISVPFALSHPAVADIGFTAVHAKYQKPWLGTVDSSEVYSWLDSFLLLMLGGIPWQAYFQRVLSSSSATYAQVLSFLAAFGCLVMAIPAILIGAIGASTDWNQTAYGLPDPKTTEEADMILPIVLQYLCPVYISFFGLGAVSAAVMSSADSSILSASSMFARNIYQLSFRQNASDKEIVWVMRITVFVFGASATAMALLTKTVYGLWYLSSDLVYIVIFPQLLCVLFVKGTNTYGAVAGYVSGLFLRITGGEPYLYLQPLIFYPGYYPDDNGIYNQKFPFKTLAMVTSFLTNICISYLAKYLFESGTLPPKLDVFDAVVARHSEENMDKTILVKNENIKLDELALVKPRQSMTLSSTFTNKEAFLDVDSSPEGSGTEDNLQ
NR2F2 inh: NR2F2 (human) inhibition, primary screen. P24468. HEK293T NGFI-A luciferase reporter, luminescence. inhibition, % at 8.6 µM. hit rate 0.7% among 370,000. AID 686940;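 active = inhibition above a per-plate cutoff, mean inhibition of test wells between control levels plus 3 SD, cut at about 38% in these data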;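 note: cells cotransfected with COUP-TFII expression vector driving the NGFI-A reporter; 0% = median of COUP-TF2 test wells and 100% = reporter-only cells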
NR2E3 ag-2: activates human NR2E3 receptor | Q9Y5X4 | CHO-S Gal4-NCOR/VP16-NR2E3 two-hybrid, luciferase | inhibition of corepressor binding, % at 3.98 µM | hit rate 0.35% among 360,000 | AID 602229;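 active = inhibition above the mean of all tested compounds plus 3 SD, cut at about 70% in these data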;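 note: 0% = DMSO with NR2E3 transfected cells and 100% = cells lacking NR2E3 construct; higher means lower luciferase signal from less NR2E3 corepressor binding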
CHT allo act: human CHT allosteric activation; Q9GZV3; CHT-expressing cells, membrane potential dye, choline EC20; hits give high values; LV-AA mutant CHT in HEK293 cells; B-score at 10 µM; hit rate 0.49% among 310,000;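 active = initial fluorescence not abnormally high and integrated response B-score, plate-corrected, over 3 SD above library mean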
GalR3 antagonist: blocks the human galanin receptor 3. O60755. HEK293 GalR3-CNG cAMP membrane potential fluorescence; galR3 body fused to GalR1 C-terminus. inhibition, % at 3 µM. hit rate 0.44% among 360,000;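 active = inhibition above the screen-wide average plus 3 SD, cut at about 13% in these data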;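 note: forskolin and galanin both at EC90 stimulate the cells; cAMP rise reported by CNG channel membrane potential dye signal; 0% = forskolin plus galanin with DMSO and 100% = forskolin alone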
Gal4-VP16 ctr: VP16 inhibition counter-screen for COUP-TFII. shares compounds with NR2F2 inh. HEK293 Gal4-VP16 luciferase reporter, luminescence. inhibition, % at 8.5 µM. hit rate 25% among 2,500. AID 687007; in the data active = inhibition above about 13%
NR2F2 inh conf: confirmation of human COUP-TFII (NR2F2) inhibitors. shares compounds with NR2F2 inh. HEK293 NGFI-A luciferase reporter, luminescence. inhibition, % at 8.5 µM. hit rate 45% among 2,500. AID 687008;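 active = mean inhibition over three repeats above a set limit taken from the earlier primary screen, cut at about 38% in these data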;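 note: 100% = cells given the luciferase reporter alone without the COUP-TF2 vector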
Starred values were filed as active, the others as inactive; i = inactive; . = not tested or not shown.

SMILES	NR2E3 ag-1	CHT block	NR2F2 inh	NR2E3 ag-2	CHT allo act	GalR3 antagonist	Gal4-VP16 ctr	NR2F2 inh conf
O=C(O)CCC(=O)Nc1nnc(C(F)(F)F)s1	-2	i	26	4	i	0	.	.
CCOC(=O)c1csc(NC(=O)C2CCCN(S(=O)(=O)c3ccc([N+](=O)[O-])cc3)C2)n1 (stereo not given)	.	.	46*	.	.	.	-7	23
CCN(c1ccc(NC(=O)c2ccc(N3CCCC3=O)cc2)cc1)C(C)C	-3	i	49*	-3	i	-3	-9	18
COc1ccc2c(c1)C(CC(C)=O)N(c1ccc(-c3cccs3)cc1)C(c1ccsc1)=C2 (stereo not given)	.	.	47*	-27	.	-8	-14	-2
O=C(COc1ccc(Cl)cc1Cl)Nc1ccccn1	2	i	89*	-66	i	-5	64*	82*
COc1ccc(NC(=O)COc2cccc3c2OC(C)(C)C3)c(OC)c1	.	.	-4	24	.	-5	.	.
Cc1sc(-c2ccccn2)nc1OC(=O)c1ccc(F)cc1F	-2	i	38*	-12	i	-10	-16	30
COc1cc(OC)c(N(C)S(=O)(=O)c2cccc(C(=O)OCC(=O)c3c[nH]c4ccccc34)c2)cc1Cl	-1	i	62*	1	i	-10	6	53*
Cc1c(C(=O)OCC2CCCO2)[nH]c2c1C(=O)CC(c1ccc(N(C)C)cc1)C2 (stereo not given)	-3	i	37*	-12	i	5	-15	5
COC(=O)[C@]12C[C@H](CC(=O)NCC3CCCCC3)C(=O)N(Cc3ccco3)C1=C[C@H](C1CCCC1)O[C@@H]2C	.	.	5	.	.	.	.	.
Cc1ccc(-c2nnc(Sc3nc4ccccc4o3)c3ccccc23)cc1	2	i	-3	-70	i	1	.	.
COc1cc2c(cc1OC)C(c1ccc(-c3ccc(Cl)cc3Cl)o1)=NCC2	-1	i	62*	-15	i	-5	0	42*
COc1ccc(Cc2nc3ccc(C(=O)N4CCN(C)C(C)C4)cc3o2)cc1OC (stereo not given)	0	i	49*	33	i	1	9	46*
Cc1cc(C)n(-c2ccc(C(=O)Nc3ccc(C)c(S(=O)(=O)N4CCOCC4)c3)cc2)n1	3	i	51*	-8	i	-7	-1	26
Cc1nc2scc(-c3ccccc3)c2c(=O)n1N	2	i	0	1	i	-3	.	.
CC(C)(C)C(=O)OC12CCCN(C1)/C(=C/c1ccncc1)C2 (stereo not given)	.	.	26	.	.	.	.	.
Cc1ccc(-c2cc(N)n(Cc3ccc(Cl)cc3)n2)cc1	-2	i	48*	-10	i	89*	-19	21
Cc1cc(/C=C2\Sc3ccccc3N2C)cc(C)[n+]1CC1CCCO1 (stereo not given)	.	.	49*	-3	.	-5	12	62*
O=C(Nc1ccc(Oc2ccccc2)cc1)C1CCCN1S(=O)(=O)c1cccc2cccnc12 (stereo not given)	.	.	42*	.	.	.	13	35
C=CCc1c(OC(C)=O)c2ccccc2n(C)c1=O	4	i	40*	-25	i	-2	-9	31
Cc1ccc(-n2[nH]c(=O)c(-c3ccccn3)c2C)cc1	-1	i	44*	-94	i	-1	-51	2
COCCNc1nc(NCc2ccc(C(C)C)cc2)c2sccc2n1	.	.	38*	46	.	-9	1	22
CN(C)S(=O)(=O)c1cccc(C(=O)NCC(=O)NC2CCN(Cc3ccccc3)CC2)c1	-1	i	-6	-17	i	-10	.	.
O=C1N(Cc2cccc(Cl)c2)C[C@@H]2C[C@@H](c3cccn3-c3nccs3)N3CCC[C@@]123	2	i	-1	-5	i	-6	.	.
CCn1c(SCC(=O)c2ccc(-c3ccccc3)cc2)nnc1-c1ccc(C(C)(C)C)cc1	.	.	11	.	.	.	.	.
SMILES	NR2E3 ag-1	CHT block	NR2F2 inh	NR2E3 ag-2	CHT allo act	GalR3 antagonist	Gal4-VP16 ctr	NR2F2 inh conf
CN(C)c1ccc(NC(=S)c2ccccn2)cc1	-3	i	42*	-52	i	-3	8	38*
CC(Oc1ccc(Br)cc1Cl)C(=O)Nc1ccncc1 (stereo not given)	4	i	45*	-15	i	-15	6	30
CCOC(=O)Oc1c(OC)cc(C(=O)O[C@@H]2C[C@@H]3CN4CCc5c([nH]c6cc(OC)ccc56)[C@H]4C[C@@H]3[C@H](C(=O)OC)[C@H]2OC)cc1OC	0	i	50*	-9	i	0	-12	43*
O=C(NC1CCCCC1)c1ccc(S(=O)(=O)c2ccccc2Cl)c([N+](=O)[O-])c1	7	i	.	.	i	.	.	.
COc1cccc2cc(C(=O)N3CCC(C)CC3)c(=O)oc12	3	i	9	-16	i	-6	.	.
CCOC(=O)[C@@]12CCCC3=C1N(CCC3)C(=O)[C@H]2CC(=O)NCc1ccc(OC)c(OC)c1	.	.	-6	.	.	.	.	.
Cc1ccc(C(C)C)c(OCc2ccc(C(=O)N/N=C/c3ccc(C(=O)O)cc3)cc2)c1	5	i	40*	-46	i	-6	24*	8
Cc1ccc(S(=O)(=O)/N=C2\C=C(NS(=O)(=O)c3ccccc3)C(=O)c3ccccc32)c(C)c1	.	.	2	-1	.	1	.	.
CC(=O)c1c(N2CCCC2)nc(=S)n(-c2ccccc2)c1C	5	i	-7	0	i	2	.	.
CCN(CC)S(=O)(=O)c1cc(NC(=O)C(=O)c2c(-c3ccccc3)cc3ccccn23)ccc1C	0	i	39*	18	i	-5	12	18
COc1ccccc1N1CCN(C(=O)CSc2nnc3n2C(C)(C)Cc2ccccc2-3)CC1	-1	i	63*	4	i	-8	4	45*
COc1ccc(/C=C2\CC3(OC(=O)c4ccc(F)cc4)CCCN2C3)cc1 (stereo not given)	.	.	-3	.	.	.	.	.
Cc1ccc(-c2c[n+]3c(n2-c2ccccc2)CCC3)cc1	3	i	60*	0	i	-2	-2	34
CC(=O)N1CCOc2ccc(S(=O)(=O)NCC3CCC(C(=O)NCCC(C)C)CC3)cc21 (stereo not given)	1	i	14	24	i	-2	.	.
CCCCCCC/C=C(\C)[C@@H](O)[C@@H](C)C(=O)N1CCC[C@@H]1C(=O)O	.	.	-9	.	.	.	.	.
CCCOc1ccc(F)cc1-c1cc(C(=O)NCc2cccc(C(F)(F)F)c2)[nH]n1	.	.	11	18	.	-7	.	.
COC(=O)CN1CCN(C(=O)c2nocc2C)CC1	.	.	-1	.	.	.	.	.
CCNC(=O)/C(C#N)=C/c1c(N2CCN(c3cccc(Cl)c3)CC2)nc2c(C)cccn2c1=O	.	i	-3	-5	i	-6	.	.
O=C(Nc1ccc(OCc2ccccc2Cl)cc1)c1cccnc1	0	i	38*	33	i	-10	-4	11
COC(=O)[C@]12C[C@H](CC(=O)NCc3ccccc3)C(=O)N(CCc3ccc(OC)c(OC)c3)C1=C[C@H](C1CCCC1)O[C@@H]2C	.	.	15	.	.	.	.	.
O=C(c1cncnc1)N1CCC(n2nnc3ncccc32)CC1	.	.	1	.	.	.	.	.
